The list is not random: actives were taken first. Their share in the collection is about 3.1%.
PolyA inhibitor = blocks polyadenylation in yeast reporter cells; S. cerevisiae SKY197-pL101 polyadenylation reporter, beta-gal luminescence; efflux-impaired pdr1/pdr3 knockout yeast; score 100 = 6 SD above DMSO; activity score, % at 12 µM; actives 0.02% (n = 300,000); AID 1875;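 active means lowest replicate activity score at least 50, where 100 means six control SD above control mean; inconclusive means lowest score under 50 but half or more replicates reach 50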;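 further: yeast exposed to compound for 9 h at 30 °C; higher score means more reporter readthrough which indicates perturbed polyadenylation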
Calb FLC = C. albicans growth modulation with fluconazole; C. albicans CaCi-2 (fluconazole-resistant clinical isolate) + fluconazole, Alamar Blue growth, 48 h; growth inhibition, % (concentration not given with the values); actives 0.57% (n = 300,000); AID 1979;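 active means growth inhibition above about 58% in most replicates, limit read from the data, passing the limit was not always enough; inconclusive means exactly half the replicates above a set limit; inactive means most replicates below a set limit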;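 further: all wells also contain fluconazole at 8 µg/ml as a sub-toxic cotreatment; 0% = median of DMSO wells and 100% = median of geldanamycin control wells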
Beta apoptosis = blocks beta cell apoptosis | INS-1E cytokine-induced death, ATP luminescence, 48 h; percent of positive-control rescue, neutral wells zero | protection from apoptosis, % (concentration not given with the values) | actives 0.8% (n = 300,000);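 active means Every replicate reaches about 75%, or at least half do and their mean reaches it too, limit read from the data; inconclusive means At least half of replicates reach the limit but their mean does not; inactive means Under half of replicates reach the limit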;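 further: 0% = cytokine-treated negative control wells and 100% = positive control rescue; higher means more ATP so stronger rescue from cytokine killing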
HIF activator = HIF pathway transcriptional activation. actives 0.32% (n = 300,000). activation, % at 7.5 µM (by protocol). U2OS HRE-luciferase reporter, luminescence; normalized: DMSO 0%, desferrioxamine 100%;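 active means mean activation of at least 10% of the iron chelator positive control signal, with at least half of replicates also reaching 10%; inconclusive means mean and replicate majority disagree about reaching 10%; inactive means mean and most replicates under 10%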
T cruzi repl = blocks replication of Trypanosoma cruzi; T. cruzi beta-gal in NIH3T3, luminescence, 90 h; inhibition, % (test concentration not listed); actives 1.4% (n = 300,000); AID 1885;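 active means mean inhibition across valid replicates above about 55%, limit read from the data; inconclusive means mean below that limit but half or more replicates reach it; inactive means mean below it, under half of replicates reach it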;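 further: signal also drops with host cell toxicity which is not excluded here; 0% = plate median of DMSO wells and 100% = zero luminescence signal; higher percent means less beta-gal luminescence so fewer parasites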
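System: NIH/3T3 fibroblasts plus reporter T. cruzi. Medium: DMEM plus 2% FBS. Probe or stimulus: 5000 reporter trypomastigotes per well. Compound: single 50 nL compound addition per well in DMSO. Incubation: co-culture of at least 90 h after 3 h attachment. Detection: GalScreen β-gal luminescence, detergent lysis, 60 min. Evaluation: parasite load inhibition, %.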
CSC inhib = blocks cancer stem cells; cancer stem cell-like cells viability, luminescence; inhibition, % at 7.5 µM; actives 1.1% (n = 300,000); AID 2717; in the data active means inhibition above about 75%; inconclusive means no clear call, values can overlap the other calls; tested in HMLE shEcad cells
* marks the source's active call; other numbers are inactive results; ! = not confirmed by another sample.

Screening O=C(NC1CCCC1)c1cc(-c2cccs2)on1 returned PolyA inhibitor -10.9, Calb FLC -19.8, Beta apoptosis 9.2, HIF activator 32.1*, T cruzi repl 3.1 and CSC inhib 18.2.
`COc1ccccc1CNC(=O)C(=O)NCC1CCCN1S(=O)(=O)c1cccs1` (stereo not drawn) gave PolyA inhibitor 4.9, Calb FLC -3.6, Beta apoptosis 1.9, HIF activator 0.1, T cruzi repl 62.0* and CSC inhib -20.9.
For c1ccc(N(c2ccccc2)c2nc(N3CCCC3)nc(-n3ccnc3)n2)cc1 the results were PolyA inhibitor 1.6, Calb FLC 3.3, Beta apoptosis 24.2, HIF activator -0.5, T cruzi repl 57.0* and CSC inhib 101.2*.
Screening COc1ccccc1C1=NOC(COc2ccc3c(C)cc(=O)oc3c2)C1 (stereo not drawn) returned PolyA inhibitor -10.0, Calb FLC -3.6, Beta apoptosis 19.8, HIF activator 1.5, T cruzi repl -7.7 and CSC inhib 79.1*.
`Cc1cc(C)c2c(=O)n(CC(=O)Nc3ccc(Br)c(C)c3)sc2n1` gave PolyA inhibitor -3.9, Calb FLC -22.0, Beta apoptosis -0.2, HIF activator -0.4, T cruzi repl 39.6 and CSC inhib -1.9.
For Cc1ccc(C)c(N(CC(=O)NCc2ccco2)C(=O)CCC(=O)Nc2nccs2)c1 the results were PolyA inhibitor -19.6, Calb FLC -4.2, Beta apoptosis 1.6, HIF activator -4.0, T cruzi repl -16.3 and CSC inhib -8.6.
For CN(C)CCCn1c2c(c(SCC(=O)Nc3cccc4ccccc34)nc1=O)CCC2 the results were PolyA inhibitor -6.3, Calb FLC -0.6, Beta apoptosis -10.5, HIF activator 1.4, T cruzi repl 57.1* and CSC inhib -10.4.
Screening CCc1cc(=O)n2c([nH]c3ccccc32)c1C#N returned PolyA inhibitor 10.5, Calb FLC -1.2, Beta apoptosis 14.5, HIF activator 1.4, T cruzi repl -10.7 and CSC inhib 20.4.
For Cc1cccc(OCc2n(CC(=O)OC3CC(C)CCC3C(C)C)c3ccccc3[n+]2C)c1 (stereo not drawn) the results were PolyA inhibitor -5.8, Calb FLC 102.1*, Beta apoptosis 106.3*, HIF activator -0.8, T cruzi repl 64.5* and CSC inhib 103.4*.
For O=C(Cn1cnc2c(nnn2Cc2ccc(F)cc2)c1=O)NC1CCCC1 the results were Calb FLC 100.2*, Beta apoptosis 0.3, HIF activator 0.2 and T cruzi repl -3.7.
`CC(C)c1ccc(NC(=O)c2csnn2)cc1` gave PolyA inhibitor 7.9, Calb FLC 6.7, Beta apoptosis 1.9, HIF activator 0.2, T cruzi repl -16.3 and CSC inhib 4.7.
Screening COc1ccc(-c2sc3ccccc3c2-c2ccc(OCCN(C)C)cc2)cc1 returned Beta apoptosis 76.3* and CSC inhib 142.0*.
`CC1CC(C)CN(C(=O)C(C)N2CCN(S(=O)(=O)c3ccc(Br)s3)CC2)C1` (stereo not drawn) gave Beta apoptosis 4.6 and CSC inhib -8.9.
CCOC(=O)c1ccc(Oc2coc3cc(O)ccc3c2=O)cc1 was read as PolyA inhibitor 12.1, Calb FLC 13.2, Beta apoptosis 2.4, HIF activator -15.7, T cruzi repl -15.8 and CSC inhib 4.8.
`CN1CCC(N(C)S(=O)(=O)c2ccc(NC(=O)COc3ccc(F)cc3)cc2)CC1` gave PolyA inhibitor -7.0, Calb FLC -6.4, HIF activator -0.2, T cruzi repl 57.6* and CSC inhib 32.4.
Screening CCN(CC)CCCOC(=O)c1ccc(OC)cc1O returned PolyA inhibitor 8.1, Calb FLC -4.4, Beta apoptosis -4.2, HIF activator 0.1, T cruzi repl 83.9* and CSC inhib 6.4.
For COc1ccc2cc(C(=O)NCc3ccccc3CN3CCCC3)ccc2c1 the results were Beta apoptosis 15.1 and CSC inhib 16.4.
`CCCn1c(N)c(N(CCOC)C(=O)Cc2ccc(S(=O)(=O)N3CCOCC3)s2)c(=O)[nH]c1=O` gave PolyA inhibitor 1.8, Calb FLC 7.8, Beta apoptosis -18.3, HIF activator -0.7, T cruzi repl -14.5 and CSC inhib -9.7.
COC(=O)c1ccc(C(C(=O)NCc2ccccc2)N(Cc2ccco2)C(=O)c2cnccn2)cc1 (stereo not drawn) was read as PolyA inhibitor -7.0, Calb FLC -0.4, Beta apoptosis -4.4, HIF activator 174.0*, T cruzi repl 3.8 and CSC inhib -3.6.
For Cc1nn(S(=O)(=O)c2ccc([N+](=O)[O-])cc2)c(C)c1Sc1ccccc1 the results were PolyA inhibitor -4.8, Calb FLC 1.2, Beta apoptosis 2.7, HIF activator -0.4, T cruzi repl 64.3* and CSC inhib 4.2.
COc1cc(SC)ccc1C(=O)Nc1ccc(C)cc1C was read as PolyA inhibitor -12.4, Calb FLC 23.6, Beta apoptosis 3.1, HIF activator 10.4*, T cruzi repl 7.0 and CSC inhib 7.5.
Screening Nc1cc2c3c(cccc3c1)C(=O)N(CCN1CCCC1)C2=O returned PolyA inhibitor -7.3, Calb FLC -3.6, Beta apoptosis 75.1*, HIF activator inconclusive, T cruzi repl 78.2* and CSC inhib 35.7.
O=C(CC1SC(=NCCc2ccccc2)N(/N=C/c2cccs2)C1=O)Nc1ccc(Cl)cc1 (stereo not drawn) was read as PolyA inhibitor -7.8, Calb FLC -16.4, Beta apoptosis 14.3, HIF activator 1.3, T cruzi repl 49.4 and CSC inhib 18.3.
Screening O=C(C1=C(O)C(=O)N(CCCn2ccnc2)C1c1cccc(Br)c1)c1ccco1 (stereo not drawn) returned PolyA inhibitor -6.5, Calb FLC 10.4, Beta apoptosis -2.6, HIF activator 0.6, T cruzi repl -7.5 and CSC inhib -9.4.
`COc1ccc(S(=O)(=O)NNC(=O)Nc2ccc(F)cc2)cc1` gave PolyA inhibitor 14.4, Calb FLC 0.9, Beta apoptosis -4.5, HIF activator 0.4, T cruzi repl -3.0 and CSC inhib 11.4.
Oc1ccccc1/C=N/Nc1nccnc1Cl was read as PolyA inhibitor 10.5, Calb FLC 97.5*, Beta apoptosis 94.4*, HIF activator 126.6*, T cruzi repl 26.6 and CSC inhib 88.2*.
CCOC(=O)Nc1ccc2c(c1)N(C(=O)CCN1CCOCC1)c1ccccc1S2 was read as PolyA inhibitor 4.8, Calb FLC 19.7, Beta apoptosis 0.4, HIF activator -22.5, T cruzi repl 67.8*! and CSC inhib 8.3.
Screening Cc1ccc(C)[n+](CC(=O)c2ccc(-c3ccccc3)cc2)c1 returned PolyA inhibitor -12.0, Calb FLC 9.3, Beta apoptosis 43.1, HIF activator -0.6, T cruzi repl 23.7 and CSC inhib 22.4.
For CCOC(=O)CNC(=S)N1CCn2c(nc3ccccc32)C1 the results were PolyA inhibitor 23.8, Calb FLC -2.8, Beta apoptosis -4.9, HIF activator -0.1, T cruzi repl 11.6 and CSC inhib -11.2.
Screening Cc1cc(-c2n[nH]c(=S)n2/N=C/C(Cl)=C/c2ccccc2)n[nH]1 returned PolyA inhibitor -0.5, Calb FLC 10.2, Beta apoptosis -16.0, HIF activator 5.8, T cruzi repl -19.3 and CSC inhib -0.3.

Screens from PubChem.
